Assay results from PMC4310626 (Biochemistry, 2014).
Read-outs that look alike come from different tables or passages of the source.

Key:
[1] = target: E. coli NDH-1 NuoD mutant H315R (Escherichia coli, UniProt P0AFD4+P33599, H315R); assay: Inhibition of dNADH oxidase activity, NuoD mutant H315R; type: biochemical
Outline: (§1)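 Inverted membrane vesicles came from chromosomal NuoD-segment mutant or wild-type E. coli, grown overnight at 37 °C in Terrific Broth and disrupted by sonication and French press. The assay used 80 μg protein/mL in 10 mM potassium phosphate (pH 7.0) with 1 mM EDTA, no KCN and no added acceptor, at 30 °C. After 1 min preincubation with test compound, 150 μM dNADH was added. A340 was followed (ε 6.22 mM⁻¹ cm⁻¹), and IC50 was taken as the concentration giving 50% inhibition.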

[2] = target: E. coli NDH-1 NuoD mutant Y273F (Escherichia coli, UniProt P0AFD4+P33599, Y273F); assay: Inhibition of dNADH oxidase activity, NuoD mutant Y273F; type: biochemical
Chain of E. coli NDH-1 NuoD mutant Y273F (P33599 whole entry Y273F): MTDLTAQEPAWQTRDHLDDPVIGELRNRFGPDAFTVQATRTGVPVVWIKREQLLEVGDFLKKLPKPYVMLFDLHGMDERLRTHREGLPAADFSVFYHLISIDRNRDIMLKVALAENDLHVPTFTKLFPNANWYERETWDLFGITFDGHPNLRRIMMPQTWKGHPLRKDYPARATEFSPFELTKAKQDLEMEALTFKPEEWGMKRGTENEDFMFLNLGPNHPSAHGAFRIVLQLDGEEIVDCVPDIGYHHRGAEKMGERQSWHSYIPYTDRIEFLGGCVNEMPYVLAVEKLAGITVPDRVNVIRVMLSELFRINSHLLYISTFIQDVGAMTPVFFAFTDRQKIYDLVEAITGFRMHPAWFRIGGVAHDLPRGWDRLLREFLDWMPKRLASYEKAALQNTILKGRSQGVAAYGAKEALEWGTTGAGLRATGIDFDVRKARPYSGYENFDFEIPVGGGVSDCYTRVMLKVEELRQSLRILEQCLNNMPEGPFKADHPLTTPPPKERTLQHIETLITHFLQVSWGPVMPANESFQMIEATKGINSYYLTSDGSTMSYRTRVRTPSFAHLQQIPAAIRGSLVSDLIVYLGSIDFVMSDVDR
Chain of E. coli NDH-1 NuoD mutant Y273F (P0AFD4 whole entry): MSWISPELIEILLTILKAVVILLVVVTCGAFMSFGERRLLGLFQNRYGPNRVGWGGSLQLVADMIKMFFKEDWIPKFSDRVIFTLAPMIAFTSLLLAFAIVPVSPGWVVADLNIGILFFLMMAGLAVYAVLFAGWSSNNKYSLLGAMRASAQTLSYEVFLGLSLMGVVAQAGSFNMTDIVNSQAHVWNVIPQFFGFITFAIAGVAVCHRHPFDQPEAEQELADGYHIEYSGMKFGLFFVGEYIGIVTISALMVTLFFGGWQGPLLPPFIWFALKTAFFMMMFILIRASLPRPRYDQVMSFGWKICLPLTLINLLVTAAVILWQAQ
Chain of E. coli NDH-1 NuoD mutant Y273F (P0AFC7 whole entry partner): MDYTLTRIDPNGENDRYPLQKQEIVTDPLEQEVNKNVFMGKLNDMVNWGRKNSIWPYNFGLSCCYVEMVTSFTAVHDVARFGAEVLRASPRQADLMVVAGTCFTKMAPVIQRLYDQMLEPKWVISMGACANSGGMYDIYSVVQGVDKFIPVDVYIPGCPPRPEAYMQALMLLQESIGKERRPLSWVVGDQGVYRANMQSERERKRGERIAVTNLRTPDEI
Outline: as §1

[3] = target: E. coli NDH-1 NuoD mutant G225A (Escherichia coli, UniProt P0AFD4+P33599, G225A); assay: Inhibition of dNADH oxidase activity, NuoD mutant G225A; type: biochemical
Chain of E. coli NDH-1 NuoD mutant G225A (P33599 whole entry G225A): as the sequence (P33599 whole entry Y273F) above, with G225A, F273Y counted along it
Chain of E. coli NDH-1 NuoD mutant G225A (P0AFD4 whole entry): as the sequence (P0AFD4 whole entry) above
Chain of E. coli NDH-1 NuoD mutant G225A (P0AFC7 whole entry partner): as the sequence (P0AFC7 whole entry partner) above
Outline: as §1

[4] = target: E. coli NDH-1 NuoH mutant E36D (Escherichia coli, UniProt P0AFC7+P0AFD4+P33599, E36D); assay: Inhibition of dNADH oxidase activity, NuoH mutant E36D; type: biochemical
[5] = target: E. coli NDH-1, other NuoD mutants (Escherichia coli, UniProt P0AFD4+P33599); assay: Inhibition of dNADH oxidase activity, other NuoD mutants; type: biochemical; details: read-out: IC50 values; all other NuoD mutants (other than G225A, Y273F)
Outline: as §1

[6] = target: E. coli NDH-1 NuoH mutant D63E (Escherichia coli, UniProt P0AFC7+P0AFD4+P33599, D63E); assay: Inhibition of dNADH oxidase activity, NuoH mutant D63E; type: biochemical
[7] = target: E. coli NDH-1 NuoD mutant D325A (Escherichia coli, UniProt P0AFD4+P33599, D325A); assay: Inhibition of dNADH oxidase activity, NuoD mutant D325A; type: biochemical
Chain of E. coli NDH-1 NuoD mutant D325A (P33599 whole entry D325A): as the sequence (P33599 whole entry Y273F) above, with F273Y, D325A counted along it
Chain of E. coli NDH-1 NuoD mutant D325A (P0AFD4 whole entry): as the sequence (P0AFD4 whole entry) above
Chain of E. coli NDH-1 NuoD mutant D325A (P0AFC7 whole entry partner): as the sequence (P0AFC7 whole entry partner) above
Outline: as §1

[8] = target: T1, E. coli NDH-1 wild-type (Escherichia coli, UniProt P0AFD4+P33599); assay: Inhibition of dNADH oxidase activity in membrane vesicles, wild-type; type: biochemical
T1 sequence (P33599 whole entry): as the sequence (P33599 whole entry Y273F) above, with F273Y counted along it
T1 sequence (P0AFD4 whole entry): as the sequence (P0AFD4 whole entry) above
T1 sequence (P0AFC7 whole entry partner): as the sequence (P0AFC7 whole entry partner) above
Outline: as §1

[9] = target: E. coli NDH-1 NuoD mutant H224R (Escherichia coli, UniProt P0AFD4+P33599, H224R); assay: Inhibition of dNADH oxidase activity, NuoD mutant H224R; type: biochemical; details: read-out: app IC50, 50% inhibition of the dNADH oxidase activity
[10] = target: E. coli NDH-1 NuoD mutant G235V (Escherichia coli, UniProt P0AFD4+P33599, G235V); assay: Inhibition of dNADH oxidase activity, NuoD mutant G235V; type: biochemical
Outline: as §1

[11] = target: E. coli NDH-1 NuoD mutant E236A (Escherichia coli, UniProt P0AFD4+P33599, E236A); assay: Inhibition of dNADH oxidase activity, NuoD mutant E236A; type: biochemical
Outline: as §1

[12] = target: E. coli NDH-1 NuoD mutant E236D (Escherichia coli, UniProt P0AFD4+P33599, E236D); assay: Inhibition of dNADH oxidase activity, NuoD mutant E236D; type: biochemical
Outline: as §1

[13] = target: E. coli NDH-1 NuoD mutant G251A (Escherichia coli, UniProt P0AFD4+P33599, G251A); assay: Inhibition of dNADH oxidase activity, NuoD mutant G251A; type: biochemical
Outline: as §1

[14] = target: E. coli NDH-1 NuoH mutant E216A (Escherichia coli, UniProt P0AFC7+P0AFD4+P33599, E216A); assay: Inhibition of dNADH oxidase activity, NuoH mutant E216A; type: biochemical
[15] = target: E. coli NDH-1 NuoD mutant R298K (Escherichia coli, UniProt P0AFD4+P33599, R298K); assay: Inhibition of dNADH oxidase activity, NuoD mutant R298K; type: biochemical
Outline: as §1

[16] = target: E. coli NDH-1 NuoD mutant G235A (Escherichia coli, UniProt P0AFD4+P33599, G235A); assay: Inhibition of dNADH oxidase activity, NuoD mutant G235A; type: biochemical
Outline: as §1

[17] = target: E. coli NDH-1 NuoH mutant E157K (Escherichia coli, UniProt P0AFC7+P0AFD4+P33599, E157K); assay: Inhibition of dNADH oxidase activity, NuoH mutant E157K; type: biochemical
[18] = target: E. coli NDH-1 NuoH mutant E71A (Escherichia coli, UniProt P0AFC7+P0AFD4+P33599, E71A); assay: Inhibition of dNADH oxidase activity, NuoH mutant E71A; type: biochemical; details: app IC50, 50% inhibition of the dNADH oxidase activity
[19] = target: E. coli NDH-1 NuoH mutant K303A (Escherichia coli, UniProt P0AFC7+P0AFD4+P33599, K303A); assay: Inhibition of dNADH oxidase activity, NuoH mutant K303A; type: biochemical
[20] = target: E. coli NDH-1 NuoD mutant H355A (Escherichia coli, UniProt P0AFD4+P33599, H355A); assay: Inhibition of dNADH oxidase activity, NuoD mutant H355A; type: biochemical
Outline: as §1

[21] = target: E. coli NDH-1 NuoH mutant P49A (Escherichia coli, UniProt P0AFC7+P0AFD4+P33599, P49A); assay: Inhibition of dNADH oxidase activity, NuoH mutant P49A; type: biochemical
[22] = target: E. coli NDH-1 NuoH mutant Q44A (Escherichia coli, UniProt P0AFC7+P0AFD4+P33599, Q44A); assay: Inhibition of dNADH oxidase activity, NuoH mutant Q44A; type: biochemical
[23] = target: E. coli NDH-1 NuoD mutant D325E (Escherichia coli, UniProt P0AFD4+P33599, D325E); assay: Inhibition of dNADH oxidase activity, NuoD mutant D325E; type: biochemical
Outline: as §1

[24] = target: E. coli NDH-1 NuoD mutant R228K (Escherichia coli, UniProt P0AFD4+P33599, R228K); assay: Inhibition of dNADH oxidase activity, NuoD mutant R228K; type: biochemical; details: app IC50, 50% inhibition of the dNADH oxidase activity
Outline: as §1

[25] = target: E. coli NDH-1 NuoD mutant H315A (Escherichia coli, UniProt P0AFD4+P33599, H315A); assay: Inhibition of dNADH oxidase activity, NuoD mutant H315A; type: biochemical
Outline: as §1

[26] = target: E. coli NDH-1 NuoD mutant G251V (Escherichia coli, UniProt P0AFD4+P33599, G251V); assay: Inhibition of dNADH oxidase activity, NuoD mutant G251V; type: biochemical; details: app IC50, 50% inhibition of the dNADH oxidase activity
Outline: as §1

[27] = target: E. coli NDH-1 NuoD mutant R298A (Escherichia coli, UniProt P0AFD4+P33599, R298A); assay: Inhibition of dNADH oxidase activity, NuoD mutant R298A; type: biochemical; details: app IC50, 50% inhibition of the dNADH oxidase activity
Outline: as §1

[28] = target: E. coli NDH-1 NuoD mutant E308D (Escherichia coli, UniProt P0AFD4+P33599, E308D); assay: Inhibition of dNADH oxidase activity, NuoD mutant E308D; type: biochemical; details: app IC50, 50% inhibition of the dNADH oxidase activity
Outline: as §1

[29] = target: T1, E. coli NDH-1 wild-type; details: read-out: IC50 value, ref [16],[55]; cited from earlier work
[30] = target: E. coli NDH-1 NuoD mutant R228A (Escherichia coli, UniProt P0AFD4+P33599, R228A); assay: Inhibition of dNADH oxidase activity, NuoD mutant R228A; type: biochemical; details: app IC50, 50% inhibition of the dNADH oxidase activity
Outline: as §1

[31] = target: E. coli NDH-1 NuoD mutant R311K (Escherichia coli, UniProt P0AFD4+P33599, R311K); assay: Inhibition of dNADH oxidase activity, NuoD mutant R311K; type: biochemical
Outline: as §1

[32] = target: E. coli NDH-1 NuoD mutant R270K (Escherichia coli, UniProt P0AFD4+P33599, R270K); assay: Inhibition of dNADH oxidase activity, NuoD mutant R270K; type: biochemical; details: app IC50, 50% inhibition of the dNADH oxidase activity
Outline: as §1

With `[N-]=[N+]=Nc1ccc2ncnc(NCCc3ccc(I)cc3)c2c1` [AzQ, 6-azido-4-(4-iodophenetylamino) quinazoline] the IC50 ([1]; read-out: app IC50, 50% inhibition of the dNADH oxidase activity, NuoD mutant H315R) was 903 nM, the “increase in the IC50 value” ([2]; NuoD mutant Y273F versus wild-type) was about 2.5 fold and the IC50 ([2]; read-out: app IC50, 50% inhibition of the dNADH oxidase activity, NuoD mutant Y273F) was 2530 nM. For the same molecule, the “increase in the IC50 value” ([3]; NuoD mutant G225A versus wild-type) was about 3 fold, the “decrease in the IC50 value” ([4]; NuoH mutant E36D versus wild-type) was 3–4 fold and the IC50 [5] was 1000 nM. The “decrease in the IC50 value” ([6]; NuoH mutant D63E versus wild-type) was 3–4 fold, the IC50 ([7]; read-out: app IC50, 50% inhibition of the dNADH oxidase activity, NuoD mutant D325A) was 1140 nM and the IC50 ([8]; read-out: app IC50, 50% inhibition of the dNADH oxidase activity, WT, NuoD series (Table 3)) was 1080 nM. The IC50 ([8]; read-out: app IC50, 50% inhibition of the dNADH oxidase activity, WT, NuoH series (Table 4)) was 1080 nM and the IC50 [9] was 1130 nM.

In the case of `CCCCCCCCCCCC[C@H](O)[C@H]1CC[C@H]([C@H]2CC[C@H]([C@H](O)CCCCCCCC[C@@H](O)CC3=C[C@H](C)OC3=O)O2)O1` [squamotacin], the IC50 [10] is reported as 6 nM, the IC50 [1] is reported as 4 nM and the IC50 [11] is reported as 5 nM. It also gave an IC50 [12] of 7 nM, an IC50 [2] of 9 nM and an IC50 [3] of 5 nM. The IC50 [13] was 4 nM, the IC50 [14] was 8 nM and the IC50 [15] was 4 nM. The IC50 ([4]; app IC50, 50% inhibition of the dNADH oxidase activity, NuoH mutant E36D) was 3 nM, the IC50 [16] was 4 nM and the IC50 [17] was 6 nM. For the same molecule, the IC50 [18] was 3 nM, the IC50 [19] was 10 nM and the IC50 [20] was 5 nM. The IC50 [21] was 5 nM, the IC50 ([6]; app IC50, 50% inhibition of the dNADH oxidase activity, NuoH mutant D63E) was 4 nM and the IC50 [22] was 5 nM. For the same molecule, the IC50 [23] was 5 nM, the IC50 [24] was 3 nM and the IC50 [25] was 10 nM. For the same molecule, the IC50 [26] was 2 nM, the IC50 [27] was 2 nM and the IC50 [28] was 2 nM. For the same molecule, the IC50 [29] was 2 to 10 nM, the IC50 [30] was 2 nM and the IC50 [31] was 4 nM. The IC50 [7] was 11 nM, the IC50 [32] was 2 nM and the IC50 [8] was 10 nM.
